Results taken from ChEMBL document CHEMBL1133753, “6-N-Acyltriciribine analogues: structure-activity relationship between acyl carbon chain length and activity against HIV-1” (J Med Chem, 2000).

Legend:
[1] = system: CEM-SS; assay: Visual cytotoxicity was scored on CEM-SS cells; assay type: functional, cell-based; conditions: Homo sapiens
[2] = system: HFF; assay: Antiviral activity against HCMV was determined by plaque reduction assay using HFF cells; assay type: functional, cell-based; conditions: Homo sapiens
[3] = (§1) Cytotoxicity measured as Inhibition of KB cell growth was assessed.; assay type: functional, cell-based; conditions: Homo sapiens
[4] = Antiviral activity against HSV-1 was determined using BSC-1 cells by an enzyme-linked immunosorbent assay (ELISA); assay type: functional, cell-based; conditions: Cercopithecidae
[5] = system: HFF; assay: Visual cytotoxicity was scored on uninfected HFF cells; assay type: functional, cell-based; conditions: Homo sapiens
[6] = system: CEM-SS; assay: Intracellular phosphorylation (100 uM) in uninfected CEM-SS cells was studied after 24 hrs of Incubation.; assay type: functional, cell-based; conditions: Homo sapiens
Summary of the method: (§2)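 Uninfected cells grown in suspension with compound at the stated extracellular concentration for 5 or 24 h. Cells pelleted and washed in cold Puck's saline with glucose. Nucleotides extracted with 0.6 N TCA on ice, neutralized with freon/0.5 M triethylamine, then separated by reverse-phase C18 HPLC (formic acid pH 2.5 to 50% methanol gradient), UV 254/290 nm; peaks identified by electrospray MS in a separate run. TCN-P quantified against standards and converted to μM using 1.9 pL/cell.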

[7] = system: CEM-SS; assay: Intracellular phosphorylation (10 uM) in uninfected CEM-SS cells was studied; assay type: functional, cell-based; conditions: Homo sapiens; summary of the method: as §2
[8] = Antiviral activity was evaluated by RT (reverse transcriptase) activity in cells acutely infected with HIV-1
[9] = species on record: Homo sapiens; assay: Intracellular phosphorylation (100 uM) in uninfected AA2 cells was studied, after 5 hrs of Incubation.; assay type: functional, cell-based; summary of the method: as §2
[10] = system: CEM-SS; assay: Intracellular phosphorylation (10 uM) in uninfected CEM-SS cells was studied after 24 hrs of Incubation.; assay type: functional, cell-based; conditions: Homo sapiens; summary of the method: as §2
[11] = system: CEM-SS; assay: Intracellular phosphorylation (100 uM) studied, after 5 hrs of Incubation.; assay type: functional, cell-based; conditions: Homo sapiens; summary of the method: as §2
[12] = as §1; assay type: cell-based; conditions: Homo sapiens
Summary of the method: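 KB cells plated at 5000/well and incubated overnight at 37 °C. Compound added in triplicate at eight concentrations, then 48 h at 37 °C in CO₂ (two population doublings). Cells fixed with 95% ethanol, stained with 0.1% crystal violet, dye eluted with acidified ethanol and read at 570 nm. IC50 taken from linear regression of % inhibition vs log concentration.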

Row | Structure (SMILES) | IC50 [1] [µM] | IC50 [2] [µM] | IC50 [3] [µM] | IC50 [4] [µM] | IC50 [5] [µM] | Concentration [6] [µM] | Concentration [7] [µM] | IC50 [8] [nM] | Concentration [9] [µM] | Concentration [10] [µM] | Concentration [11] [µM] | IC50 [12] [µM]
1 | CCCCCCCC(=O)NC1=NN(C)c2ncnc3c2c1cn3C1O[C@H](CO)[C@@H](O)[C@H]1O (some centres undefined) | 32 | 12 | 40 | > 100 | 21 |  |  |  |  |  |  | 
2 | CC(=O)NC1=NN(C)c2ncnc3c2c1cn3C1O[C@H](CO)[C@@H](O)[C@H]1O (some centres undefined) | > 100 | > 100 | > 100 | > 100 | > 100 |  |  |  |  |  |  | 
3 | CCCCC(=O)NC1=NN(C)c2ncnc3c2c1cn3C1O[C@H](CO)[C@@H](O)[C@H]1O (some centres undefined) | 32 | 0.45 | 30 | > 100 | > 100 | 710 |  |  |  |  |  | 
4 | CCCCCCCCC(=O)NC1=NN(C)c2ncnc3c2c1cn3C1O[C@H](CO)[C@@H](O)[C@H]1O (some centres undefined) | 32 | 12 | 65 | > 100 | 21 |  | 243 |  |  |  |  | 
5 | CN1N=C(N)c2cn([C@@H]3O[C@H](COP(=O)(O)O)[C@@H](O)[C@H]3O)c3ncnc1c23 [TRICIRIBINE PHOSPHATE] | > 1 |  | 10 | 20 |  |  |  | 40 |  |  |  | 
6 | CCCCCCC(=O)NC1=NN(C)c2ncnc3c2c1cn3C1O[C@H](CO)[C@@H](O)[C@H]1O (some centres undefined) | 32 | 11 | 30 | > 100 | 32 |  |  |  | 48 | 225 | 850 | 
7 | CCCCCCCCCC(=O)NC1=NN(C)c2ncnc3c2c1cn3C1O[C@H](CO)[C@@H](O)[C@H]1O (some centres undefined) | 32 | 12 | 40 | > 100 | 21 |  |  |  |  |  |  | 
8 | CN1N=C(NC(=O)C(C)(C)C)c2cn(C3O[C@H](CO)[C@@H](O)[C@H]3O)c3ncnc1c23 (some centres undefined) | > 100 | > 100 | > 100 | > 100 | > 100 |  |  |  |  |  |  | 
9 | CC(C)C(=O)NC1=NN(C)c2ncnc3c2c1cn3C1O[C@H](CO)[C@@H](O)[C@H]1O (some centres undefined) | > 100 | > 100 | > 100 | > 100 | > 100 |  |  |  |  |  |  | 
10 | CCC(=O)NC1=NN(C)c2ncnc3c2c1cn3C1O[C@H](CO)[C@@H](O)[C@H]1O (some centres undefined) | > 100 | 40 |  | > 100 | 100 |  |  |  |  |  |  | > 100
11 | CCCCCCCCCCCC(=O)NC1=NN(C)c2ncnc3c2c1cn3C1O[C@H](CO)[C@@H](O)[C@H]1O (some centres undefined) | 32 | 12 | 75 | 45 | 21 |  |  |  |  |  |  | 
12 | CCCCCC(=O)NC1=NN(C)c2ncnc3c2c1cn3C1O[C@H](CO)[C@@H](O)[C@H]1O (some centres undefined) | 45 | 8.8 | 40 | > 100 | 100 |  |  |  |  |  |  | 
13 | CN1N=C(NC(=O)c2ccccc2)c2cn(C3O[C@H](CO)[C@@H](O)[C@H]3O)c3ncnc1c23 (some centres undefined) | > 100 | > 100 | > 100 | > 100 | > 100 |  |  |  |  |  |  | 
14 | CCCC(=O)NC1=NN(C)c2ncnc3c2c1cn3C1O[C@H](CO)[C@@H](O)[C@H]1O (some centres undefined) | > 100 | 10 | 100 | > 100 | 100 |  |  |  |  |  |  | 
